Compounds with a hit are over-represented: about 1% of the library has one in this group of screens.
BAP1 block: inhibitors of human BAP1 deubiquitinase. Q92560. recombinant BAP1, Ub-AMC hydrolysis fluorescence kinetic; hits give low values. calls only at 20 µM. 72,000 compounds, 0.48% hits;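 active means activity remaining at or below 50% of control, provided the compound also passes the data quality filters; inactive means the rest, including low values that fail the filters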;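 further: 100% = DMSO wells rate and 0% = substrate alone blank rate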
Target sequence (Q92560 whole entry, looked up): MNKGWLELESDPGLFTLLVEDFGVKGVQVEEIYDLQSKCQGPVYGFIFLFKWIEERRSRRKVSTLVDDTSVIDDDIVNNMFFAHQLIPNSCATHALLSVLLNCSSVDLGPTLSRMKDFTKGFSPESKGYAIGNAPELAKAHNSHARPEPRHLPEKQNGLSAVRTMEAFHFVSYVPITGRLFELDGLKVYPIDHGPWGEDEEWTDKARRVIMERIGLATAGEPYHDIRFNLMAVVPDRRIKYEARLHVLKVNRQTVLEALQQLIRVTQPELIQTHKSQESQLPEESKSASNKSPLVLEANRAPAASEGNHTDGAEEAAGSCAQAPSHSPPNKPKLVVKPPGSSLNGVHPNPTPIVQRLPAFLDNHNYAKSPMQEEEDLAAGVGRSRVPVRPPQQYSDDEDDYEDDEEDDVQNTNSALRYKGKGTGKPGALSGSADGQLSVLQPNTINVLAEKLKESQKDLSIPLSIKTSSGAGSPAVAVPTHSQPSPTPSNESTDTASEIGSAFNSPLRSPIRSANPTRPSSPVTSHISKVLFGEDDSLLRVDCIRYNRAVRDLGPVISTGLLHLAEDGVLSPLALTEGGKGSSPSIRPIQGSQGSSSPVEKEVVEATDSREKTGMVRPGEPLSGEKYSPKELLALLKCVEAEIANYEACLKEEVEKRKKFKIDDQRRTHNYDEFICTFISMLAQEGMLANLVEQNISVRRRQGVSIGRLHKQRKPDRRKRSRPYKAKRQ
FXIa inh mix: factor XIa (human) inhibition, mixture screen; P03951; purified FXIa, fluorogenic substrate, pooled mixtures; inhibition, % at 5 µM; 62,000 compounds, 0.19% hits;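 further: each value is inhibition by a whole ten-compound pool holding the compound; 0% = enzyme with no mixture and 100% = wells lacking enzyme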
FXIIa mix inh: factor XIIa (human) inhibition, mixture screen; P00748; purified FXIIa, fluorogenic substrate, pooled mixtures; inhibition, % at 5 µM; 62,000 compounds, 0.2% hits; AID 684;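 further: 0% = enzyme without compound and 100% = no enzyme blank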
HePTP inhibitor: human HePTP phosphatase inhibition; AID 521; recombinant HePTP phosphatase activity, OD absorbance; inhibition, % at 20 µM; 110,000 compounds, 0.64% hits; in the data active means inhibition above about 50%;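 further: plate controls were vehicle for no effect and reference inhibitor for full effect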
AP complement: orthogonal test for alternative complement pathway inhibitors. Human serum alternative complement pathway, LPS-coated ELISA, C3 deposition; tested in compound mixtures. inhibition, % at 5 µM. 62,000 compounds, 0.08% hits. AID 1235;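 active means inhibition above 30% in each of the two pooled mixtures holding the compound, so the lower value exceeds 30%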;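 further: 0% = serum in Mg-EGTA without compound and 100% = EDTA serum blank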
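Test system – human serum alternative complement pathway, C3 deposition on LPS-coated wells · Buffer or medium – diluted human serum in Mg2+-EGTA GVB++ · Compound dosing – 5 µM each compound, pools of ten, 50 µM per pool · Schedule – 1 h serum-compound exposure at 37 °C · Measured by – Anti-C3 ELISA, OD 450 nm · Read-out basis – percent inhibition of C3 deposition onto LPS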
BAP1 inh conf: confirmation of human BAP1 enzyme inhibitors. AID 753. % of control activity, % at 20 µM. 310 compounds, 8% hits. shares compounds with BAP1 block. purified BAP1, Ub-ethyl ester hydrolysis, HPLC; hits give low values;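 active means percent of control activity at or below 60%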
Starred values were filed as active, the others as inactive; i = inactive; x = no result given; + = active, no number. Unless noted, no stated cut-off is given here; in the data, active means inhibition above about 20% (passing the limit was not always enough); inactive means the rest.

SMILES | BAP1 block | FXIa inh mix | FXIIa mix inh | HePTP inhibitor | AP complement | others
Cn1cccc1/C=C1/C(=O)NC(=S)N(c2ccc(Cl)cc2)C1=O | x | x | x | 100* | x
O=[N+]([O-])c1ccc(N2CCN(Cc3ccccc3)CC2)c(Cl)c1 | x | x | x | 8 | x
CN1C(=O)NC(=O)/C(=C\c2ccc([N+](=O)[O-])o2)C1=O | x | x | x | 97* | x
CCOc1ccc(N2C(=O)NC(=O)/C(=C\c3ccc(C)o3)C2=O)cc1 | x | x | x | -4 | x
O=c1c2cc(I)ccc2nc(/C=C/c2ccccc2O)n1-c1ccccc1 | x | x | x | -7 | x
Cn1c(O)c(/C=C2/C=CC=N2)c(=O)n(-c2ccccc2)c1=S | x | x | x | 101* | x
CCC(=NCCCN(CC)CC)c1c(O)n(-c2ccccc2)c(=O)[nH]c1=O | i | 6 | 4 | 1 | 36*
COc1ccc(CCNCc2ccco2)cc1 | x | x | x | 8 | x
CC12CCC3C(CC=C4CC(O)CCC43CO)C1CCC2O (stereo unspecified) | x | x | x | -8 | x
CCCCCn1c(=O)c(C(=O)Nc2ccncc2)c(O)c2ccccc21 | + | 7 | 8 | 8 | 12
CCOc1ccc(N2C(=O)/C(=C/c3ccco3)C(=O)NC2=S)cc1 | x | x | x | 102* | x
O=c1c2ccccc2nc(/C=C\c2ccc(O)cc2)n1-c1ccc(O)cc1 | x | x | x | 7 | x
COC(=O)c1ccc(-c2ccc(C=C3C(=O)NC(=S)NC3=O)o2)cc1 | x | x | x | -10 | x
O=[N+]([O-])c1cccc(CN2CCN(Cc3cccc(Br)c3)CC2)c1 | i | x | x | 3 | x
O=C(COc1ccccc1)N1CCN(Cc2c[nH]c3ccccc23)CC1 | i | 4 | 3 | 3 | 10
O=C1NC(=S)NC(=O)C1=Cc1ccc(-c2ccc(S(=O)(=O)Nc3nccs3)cc2)o1 | x | x | x | 100* | x
O=C(c1ccccc1)c1cc(Cl)ccc1NC(=O)C1COc2ccccc2O1 (stereo unspecified) | x | x | x | 4 | x
CCCCCCn1c(=O)c(C(=O)Nc2c(C)n(C)n(-c3ccccc3)c2=O)c(O)c2ccccc21 | + | -3 | -16 | 3 | 4 | BAP1 inh conf=95
O=C(Cc1ccccc1)N1CCN(Cc2c[nH]c3ccccc23)CC1 | i | 5 | 6 | 2 | 42*
O=C1NC(=S)N(c2cccc(Br)c2)C(=O)/C1=C/c1ccco1 | x | x | x | 102* | x
CCOc1cc(C)cc2oc(=O)c3c(c12)CCC3 | x | x | x | 104* | x
COc1ccc(CN2CCN(Cc3ccc(SC)cc3)CC2)cc1 | x | x | x | 72* | x
COc1cc(CNCCc2c[nH]c3ccccc23)cc(OC)c1O | x | x | x | -14 | x
Cc1cc(OCC(N)=O)c2c3c(c(=O)oc2c1)CCC3 | x | x | x | 3 | x

Screens (PubChem BioAssay)
